# Results: PMC4145829 (Drug Design, Development and Therapy, 2014)
# “Also recorded” adds a separate entry of the source.
# Tests used:
# patients = settings: cited from earlier work; for Associated clinical toxicities: Table 1
# [1] = tested on: subintestinal vessels (SIVs) of zebrafish embryos; assay: Zebrafish subintestinal vessel angiogenesis assay; assay type: in vivo; settings: for effect on SIV angiogenesis (in words): zebrafish embryos
# zebrafish embryos = assay: Zebrafish toxicity assay; assay type: in vivo; settings: for gross morphological changes (in words): zebrafish larvae, exposure to 96 hours
# In short: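 Wild-type embryos at 24 hpf, bath-exposed in distilled water (pH 6.8–8) at 28°C with solutions renewed every 24 h. Naïve and 0.1% DMSO vehicle controls were included. Five concentrations, spacing factor 2, within solubility limits; 12 embryos per concentration per replicate; three independent experiments. Toxicity scored at 48 and 96 hpf; NOEC/LOEC derived experimentally; LC50 from pooled mortality via sigmoidal fit.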
# [2] = tested on: human primary endothelial cells; settings: cited from earlier work
# [3] = tested on: chick chorioallantoic membrane; settings: cited from earlier work
# VEGFR = settings: read-out: VEGFR inhibition IC50; biochemical assays; cited from earlier work
# [4] = Compound precipitation in the test medium; assay type: physicochemical; settings: test medium of the zebrafish assays (distilled water, 0.1% DMSO)
# [5] = tested on: mouse dorsal air sac model; settings: cited from earlier work
# [6] = patients enrolled in clinical trial
# [7] = concentration not given, 96 hpf
molecule,measurement,setting,value
COc1ccc(/C=C\c2cc(OC)c(OC)c(OC)c2)cc1O [Combretastatin],Associated clinical toxicities,patients,Multiple systemic toxicities
same,effect on SIV angiogenesis (in words),[1]; 96 hpf,lack of anti-angiogenic activity
same,effect on SIV angiogenesis (in words),"[1]; 96 hpf, listed as combretastatin",Angiogenesis inhibition was not demonstrated
same,gross morphological changes (in words),zebrafish embryos,coagulation of zebrafish embryos
Clc1ccc(Nc2nnc(Cc3ccncc3)c3ccccc23)cc1 [Vatalanib],Associated clinical toxicities,patients,Multiple systemic toxicities
same,gross morphological changes (in words),zebrafish embryos,"multiple gross morphological abnormalities like yolk-sac edema, shortened body axis, bent notochord, jaw deformity, blood pooling, and un-inflated swim bladder"
CCN(CC)CCNC(=O)c1c(C)[nH]c(/C=C2\C(=O)Nc3ccc(F)cc32)c1C [Sunitinib],Associated clinical toxicities,patients,Cardiotoxicity
same,patients with congestive cardiac failure,patients; [6],11%
same,patients with decrease in left ventricular ejection fraction,patients; [6],28%
CN1CC[C@H](c2c(O)cc(O)c3c(=O)cc(-c4ccccc4Cl)oc23)[C@H](O)C1 [Flavopiridol],Associated clinical toxicities,patients,Multiple systemic toxicities
same,toxicities in clinical trials,patients,tumor lysis syndrome and febrile neutropenia
same,decrease in the number of SIVs,"[1]; 2 μM, 96 hpf",72%
same,regression in SIV length,"[1]; 2 μM, 96 hpf",38%
same,effect on SIV length and basket (in words),"[1]; 2 μM, lectin staining at 72 hpf, Figure 2C",Partial regression of SIVs
same,effective anti-angiogenic concentration range (in words),[2],effective at micromolar concentrations
same,gross morphological changes (in words),zebrafish embryos,"multiple sub-lethal toxicities like yolk-sac edema, nonprogressive pericardial edema, bent notochord, and jaw deformity; also recorded: Widespread tissue necrosis; also recorded: multiple pathological changes like jaw deformity, pericardial edema, notochord deformity, and patchy necrosis"
COc1cc2nccc(Oc3ccc(NC(=O)C4(C(=O)Nc5ccc(F)cc5)CC4)cc3)c2cc1OC [Cabozantinib],Associated clinical toxicities,patients,Multiple systemic toxicities
CNC(=O)c1cc(Oc2ccc(NC(=O)Nc3ccc(Cl)c(C(F)(F)F)c3)c(F)c2)ccn1 [Regorafenib],concentration giving complete regression of SIVs,[1]; 96 hpf,< 1 µM
same,effect on SIV angiogenesis (in words),[1]; 96 hpf,complete inhibition of SIV angiogenesis
same,gross morphological changes (in words),zebrafish embryos,"nonprogressive pericardial edema in all the embryos subjected to treatment (ie, 36/36)"
same,concentration with significant angiogenesis inhibition in the in vivo CAM assay,[3],1 to 3 µM
same,IC50,VEGFR,13 to 46 nM
COc1cc2c(Nc3ccc(Br)cc3F)ncnc2cc1OCC1CCN(C)CC1 [Vandetanib],Associated clinical toxicities,patients,Cardiotoxicity
same,effect on SIV angiogenesis (in words),[1]; 96 hpf,incomplete SIV regression
C#Cc1cccc(Nc2ncnc3cc(OCCOC)c(OCCOC)cc23)c1 [Erlotinib],Associated clinical toxicities,patients,Multiple systemic toxicities
same,decrease in the number of SIVs within the basket,"[1]; 1 μM, 96 hpf",no effect
same,regression in SIV length,"[1]; 1 μM, 96 hpf",10%
same,effect on SIV angiogenesis (in words),[1]; 96 hpf,Angiogenesis inhibition was not demonstrated
same,concentration beyond which the compound precipitated,[4],> 1 µM
O=C1CCC(N2C(=O)c3ccccc3C2=O)C(=O)N1 (stereo not shown) [Thalidomide],Associated clinical toxicities,patients,Teratogenic
same,regression / decrease in SIV length,[1]; [7],20%–30%
same,effective anti-angiogenic concentration range (in words),[2],effective at micromolar concentrations
same,absence of fin development,zebrafish embryos; Figure S3,100%
same,concentration with reduction of otolith size and altered fin development,zebrafish embryos; zebrafish embryos,> 300 µM
same,gross morphological changes (in words),zebrafish embryos,did not result in gross morphological changes with respect to notochord development and development of cardiac edema
same,anti-angiogenic effect in the CAM assay (in words),[3],does not exhibit anti-angiogenic effects
Cc1ccc(Nc2nccc(N(C)c3ccc4c(C)n(C)nc4c3)n2)cc1S(N)(=O)=O [Pazopanib],Associated clinical toxicities,patients,Cardiotoxicity
CNC(=O)c1cc(Oc2ccc(NC(=O)Nc3ccc(Cl)c(C(F)(F)F)c3)cc2)ccn1 [Sorafenib],Associated clinical toxicities,patients,Cardiotoxicity
same,concentration giving complete regression of SIVs,[1]; 96 hpf,< 1 µM
same,effect on SIV angiogenesis (in words),[1]; 96 hpf,complete inhibition of SIV angiogenesis
same,gross morphological changes (in words),zebrafish embryos,"nonprogressive pericardial edema in all the embryos subjected to treatment (ie, 36/36)"
same,concentration with significant angiogenesis inhibition in the in vivo CAM assay,[3],1 to 3 µM
Cc1cc(C)c(/C=C2\C(=O)Nc3ccccc32)[nH]1 [SU5416],Associated clinical toxicities,patients,Multiple systemic toxicities
same,decrease in the number of SIVs within the basket,"[1]; 1 μM, 96 hpf",85%
same,regression in SIV length,"[1]; 1 μM, 96 hpf",38%
same,effect on SIV angiogenesis (in words),[1]; 96 hpf,incomplete SIV regression
same,gross morphological changes (in words),zebrafish embryos,"multiple gross morphological abnormalities like yolk-sac edema, shortened body axis, bent notochord, jaw deformity, blood pooling, and un-inflated swim bladder"
Bevacizumab,effect on SIV angiogenesis (in words),[1]; 96 hpf,extremely variable results; also recorded: Angiogenesis inhibition was not demonstrated
same,gross morphological changes (in words),zebrafish embryos,did not elicit dose-dependent toxicity or a consistent pathological phenotype
COc1cc2nccc(Oc3ccc(NC(=O)Nc4cc(C)on4)c(Cl)c3)c2cc1OC [Tivozanib],improvement of progression-free survival,patients; patients with renal cell carcinoma,~12 months
same,concentration giving complete regression in SIVs,[1]; 96 hpf,5 nM
Cc1ccc(C(=O)Nc2ccc(S(=O)(=O)O)c3cc(S(=O)(=O)O)cc(S(=O)(=O)O)c23)cc1NC(=O)c1cccc(NC(=O)Nc2cccc(C(=O)Nc3cc(C(=O)Nc4ccc(S(=O)(=O)O)c5cc(S(=O)(=O)O)cc(S(=O)(=O)O)c45)ccc3C)c2)c1 [Suramin],Associated clinical toxicities,patients,Multiple systemic toxicities
same,toxicities in clinical trials,patients,"neutropenia, neurological dysfunction, and development of renal insufficiency"
same,inhibition of vessels within the angiogenic basket,[1]; [7],45%
same,regression / decrease in SIV length,[1]; [7],30%
same,effective anti-angiogenic concentration range (in words),[2],effective at micromolar concentrations
same,LC50 fold higher than the other multikinase inhibitors,zebrafish embryos; 96 hpf,about 200 fold
same,gross morphological changes (in words),zebrafish embryos,"multiple sub-lethal toxicities like yolk-sac edema, nonprogressive pericardial edema, bent notochord, and jaw deformity; also recorded: multiple pathological changes like jaw deformity, pericardial edema, notochord deformity, and patchy necrosis"
same,concentration inhibiting angiogenesis in the CAM assay,[3],7 µM
same,fold higher concentration than VEGFR inhibitors in the CAM assay,[3],7 fold
CO[C@@H]1[C@H](OC(=O)NC(=O)CCl)CC[C@]2(CO2)[C@H]1[C@@]1(C)O[C@@H]1CC=C(C)C [TNP-470],regression / decrease in SIV length,[1]; [7],20%–30%
same,effect on SIV angiogenesis (in words),[1]; 96 hpf,formation of aberrant SIV extensions
same,toxicity limiting effectiveness,[5],severe weight loss
same,gross morphological changes (in words),zebrafish embryos,abnormal notochord morphology
same,concentration inhibiting angiogenesis in the CAM assay,[3],100 to 125 µM
same,fold higher concentration than VEGFR inhibitors in the CAM assay,[3],100 fold
